Hck-Nef inh: inhibitors of human Hck kinase activated by Nef | P08631 | Recombinant Hck-YEEI plus Nef, Z-Lyte FRET kinase assay | inhibition, % at 20 µM | 220,000 tested, 0.68% active;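 active = Hck-Nef kinase inhibition above about 50%, limit read from the data; inactive = inhibition below that limit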;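 also: 0% = DMSO with Hck plus Nef and 100% = Hck alone without Nef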
Runt-CBFb FRET: Runt domain-CBFb interaction inhibition; Q01196+Q13951; Cerulean-Runt/Venus-CBFb FRET ratio 530/480, 1 h; inhibition, % at 20 µM; 220,000 tested, 0.46% active;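 active = inhibition over about 50% at 20 µM in the single-dose screen, limit read from the data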;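 also: 0% = DMSO wells and 100% = excess unlabeled CBFb competitor control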
Target sequence (Q01196 whole entry, looked up, the tested form may be a part): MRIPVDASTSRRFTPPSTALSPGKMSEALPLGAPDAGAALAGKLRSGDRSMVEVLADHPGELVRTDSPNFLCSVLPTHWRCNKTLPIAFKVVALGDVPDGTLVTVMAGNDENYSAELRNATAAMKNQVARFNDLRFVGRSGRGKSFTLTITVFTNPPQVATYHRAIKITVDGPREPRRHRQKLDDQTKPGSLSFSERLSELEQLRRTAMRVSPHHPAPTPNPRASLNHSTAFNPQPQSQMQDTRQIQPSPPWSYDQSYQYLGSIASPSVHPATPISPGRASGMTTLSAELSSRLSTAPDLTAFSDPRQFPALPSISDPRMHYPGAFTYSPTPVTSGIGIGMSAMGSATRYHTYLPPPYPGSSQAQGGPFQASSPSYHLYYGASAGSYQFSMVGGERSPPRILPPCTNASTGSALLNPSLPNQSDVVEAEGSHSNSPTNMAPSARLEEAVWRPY
Target sequence (Q13951 whole entry, looked up, the tested form may be a part): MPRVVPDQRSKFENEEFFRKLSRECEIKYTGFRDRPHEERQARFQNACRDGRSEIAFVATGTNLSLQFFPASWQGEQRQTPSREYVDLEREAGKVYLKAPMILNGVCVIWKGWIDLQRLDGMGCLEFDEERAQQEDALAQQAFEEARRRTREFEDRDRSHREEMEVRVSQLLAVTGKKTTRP
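test system = Cerulean-tagged RUNX1 Runt domain (FRET donor) fusion protein | reagent = Venus-CBFb binding partner, 100 nM | incubation = protein complex preformed 1 h, compound exposure 1 h, room temperature, dark | detection = FRET fluorescence | read-out basis = loss of energy transfer signal | controls = 5 µM unlabeled CBFb as full-inhibition high control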
p97 inhibitor: blocks human p97 ATPase activity. P55072. recombinant p97 ATPase, Kinase-Glo ATP luminescence, 3 h. inhibition, % at 8 µM. 220,000 tested, 0.42% active. AID 1481; in the data active = inhibition above about 15%;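 also: 0% = DMSO vehicle and 100% = wells lacking enzyme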
Runt-SMMHC FRET: Runt domain-CBFb-SMMHC interaction inhibition; inhibition, % at 20 µM; Cerulean-Runt/Venus-CBFb-SMMHC FRET ratio 530/480, 1 h; AID 1434; 220,000 tested, 0.74% active; Q01196+Q13951;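 active = mean inhibition across duplicate retests at 20 µM reaching about 50%, limit read from the data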;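 also: 0% = DMSO wells and 100% = wells with excess untagged CBFb-SMMHC; inhibitors lower the FRET ratio by blocking Runt binding to CBFb-SMMHC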
RanGTP-Imp inh: inhibitors of RanGTP-importin-beta interaction, primary screen, biochemical, FRET, CFP-Ran, YFP-importin-beta, homogeneous; cell-free CFP-Ran/YFP-importin-beta FRET ratio; inhibition, % (test concentration not listed); 300,000 tested, 1.1% active;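 active = more than half of the replicate wells show a fall in the fluorescence ratio signal beyond about 16%, limit read from the data, passing the limit was not always enough; inconclusive = exactly half of the replicate wells pass the set limit; inactive = fewer than half of replicates pass the limit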;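 also: 0% = DMSO wells and 100% = Ran loaded with GDP instead of GTP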
Tb hexokinase: blocks Trypanosoma brucei hexokinase 1 activity | recombinant TbHK1, G6PDH-coupled NADH A340 | inhibition, % at 10 µM | 220,000 tested, 0.11% active | AID 1430;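 active = inhibition of 50% or more in the single-dose primary screen; inactive = inhibition below 50%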
Runt-CBFb TRFRET: disrupts human RUNX1 Runt domain binding to CBFb. 480 tested, 20% active. inhibition, % at 20 µM. TR-FRET RUNX1 Runt domain-CBFb binding. shares compounds with Runt-CBFb FRET; in the data active = inhibition above about 40%
An asterisk follows results filed as active; ? = inconclusive; nt = no result given. Hits are enriched below; roughly 2.1% of the tested compounds scored in any of these assays.

SMILES	Hck-Nef inh	Runt-CBFb FRET	p97 inhibitor	Runt-SMMHC FRET	RanGTP-Imp inh	Tb hexokinase	Runt-CBFb TRFRET
Cc1cc(=O)oc2c(CN3CCC(C)CC3)c(O)c(Cl)cc12	117.9*	77.2*	1.1	140.2*	nt	-21.6	41.2*
O=C1NCCCC2c3c(cc(Br)c(O)c3Br)OC12N1CCCCC1 (configuration not stated)	3.2	50.1*	2.1	47.4	2.6	-11.8	62.8*
Cc1c(C)c2cc(Cl)c(O)c(CN3CCCC(C)C3)c2oc1=O (configuration not stated)	81.4*	83.6*	-2.2	139.4*	?	-24.6	32.6
CCOC(=O)C1=C(CNCCc2ccc(Cl)cc2)NC(=O)NC1c1ccc2c(c1)OCO2 (configuration not stated)	1.1	65.3*	7.7	0.7	-5.3	0.8	6.8
O=C(O)CSc1c(O)c2ccccc2[nH]c1=O	25.1	22.6	3.4	23.2	4.4	0.6	nt
Cc1ccnc(NC(=O)c2ccc(Cl)c(NC(=O)C(C)Oc3ccccc3)c2)c1 (configuration not stated)	16.6	-2.2	1.7	3.2	5.0	-1.5	nt
CCOC(=O)c1cc(-c2ccccc2)sc1NC(=O)COC(=O)c1ccc(Cl)c(S(N)(=O)=O)c1	1.4	0.4	4.8	-5.8	1.9	-8.9	nt
COc1ccccc1NS(=O)(=O)c1cc(NC(=O)c2cccs2)ccc1N1CCCC1	7.5	50.0*	1.9	27.7	-1.9	1.6	7.3
Cc1nc(CCNC(=O)C2CCC(=O)N(Cc3cccc(F)c3)C2)sc1C (configuration not stated)	nt	nt	nt	nt	2.3	nt	nt
O=C(O)c1ccc(-n2c(-c3cc(-c4ccco4)[nH]n3)n[nH]c2=S)cc1	-0.5	52.7*	6.3	52.6	?	-0.2	81.1*
COc1cc(C)c(NC(=O)C(=S)NCCc2ccccc2)cc1C	29.2	51.4*	0.1	34.3	-1.8	-0.6	15.3
Cc1onc(-c2ccccc2)c1C(=O)NC(=S)Nc1sc2c(c1C#N)CCCC2	-2.9	50.8*	-1.4	37.0	0.2	-2.2	10.1
Cc1[nH]c2ccc(C(=O)NCCN3CCOCC3)cc2c1C	nt	nt	nt	nt	5.4	nt	nt
O=C(NNc1c2ccccc2nc2ccccc12)c1ccc(O)cc1	0.5	51.7*	6.1	57.6*	36.2*	-6.1	-45.3
CC(C)OC(=O)CC(=O)CSc1nc2c(c(-c3cccs3)c1C#N)CCC2	5.1	6.1	4.3	7.4	?	-1.0	nt
O=C(CC1S/C(=N/N=C/c2c[nH]c3ccccc23)NC1=O)Nc1ccccc1 (configuration not stated)	0.7	-1.4	4.7	-2.8	-1.9	-9.5	nt
Cc1ccccc1CN1C2=NCCN2c2ccccc21	-1.1	-1.1	-0.5	2.6	3.5	-3.4	nt
CN1CCc2cccc3c2[C@@H]1Cc1ccc(O)c(O)c1-3	7.9	86.2*	6.0	nt	nt	3.3	68.3*
CC1=NN(c2nc(-c3ccc(C)cc3)cs2)C(=O)C1N=Nc1cccc(C)c1 (configuration not stated)	1.7	-4.4	3.8	-6.7	-0.5	1.9	nt
Cc1cc(SCC(=O)Nc2c(C)n(C)n(-c3ccccc3)c2=O)n2c(nc3ccccc32)c1C#N	1.9	nt	5.0	nt	nt	-5.4	nt
NS(=O)(=O)c1ccc(CCNC(=O)CNC(=O)c2ccc(Oc3ccccc3)cc2)cc1	nt	nt	nt	nt	-0.9	nt	nt
Cn1nc(C(=O)NCC2CCCO2)c2ccccc2c1=O (configuration not stated)	-0.1	0.4	-1.8	0.8	-3.4	-0.2	nt
CCOC(=O)C1=C(C)N(c2ccc(C)cc2)C(=O)/C1=C\c1ccc(O)c(OC)c1	-36.1	56.9*	9.6	-13.0	7.1	0.6	25.0
Clc1ccc(-c2nc3ccncc3[nH]2)cc1	4.6	59.2*	-25.8	19.5	?	1.1	-9.6
